# Laboratory results reported in publication PMC8526916 (International Journal for Parasitology: Drugs and Drug …, 2021).
# Columns and labels:
# BKI-1294 plasma exposure = type: in vivo, sheep; conditions: G1
# Method in brief: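 Rasa Aragonesa ewes (12 months, seronegative), challenged i.v. with Nc-Spain7 tachyzoites. From 48 h pi, test compound was given orally by oro-ruminal probe at 100 mg/kg, 5 doses every other day. Heparinized blood was sampled at set times and plasma analysed by LC-MS/MS. Troughs were taken 48 h after each dose; values are mean ± S.D.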
# [1] = Plasma protein binding by equilibrium dialysis, mouse plasma; type: in vitro ADME; conditions: 5 μM
# Method in brief: (§1)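 Test compound in DMSO was spiked into plasma at 5 μM; an aliquot of spiked plasma served as the 100% recovery standard. Samples were matrix-matched, extracted in 80% acetonitrile with internal standard and quantified by UPLC-MS/MS. Fraction bound = bound/(unbound + bound), corrected for matrix dilution.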
# [2] = Plasma protein binding by equilibrium dialysis, rat plasma; type: in vitro ADME; conditions: 5 μM
# Method in brief: as §1
# [3] = Plasma protein binding by equilibrium dialysis, dog plasma; type: in vitro ADME; conditions: 5 μM
# Method in brief: as §1
# [4] = Plasma protein binding by equilibrium dialysis, human plasma; type: in vitro ADME; conditions: 5 μM
# Method in brief: as §1
# [5] = Safety monitoring of treated pregnant sheep; type: in vivo
# Method in brief: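 Infected pregnant ewes received test compound orally at 100 mg/kg, 5 doses every other day from 48 h pi; uninfected controls received vehicle. A veterinarian observed animals daily for faecal consistency, blood in faeces and behavioural changes. Rectal temperature was taken daily to day 14 pi, then weekly; >40 °C counted as fever.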
# [6] = tested on: Neospora caninum Nc-Spain7 tachyzoites; test: Rectal temperatures and fever in N. caninum-infected pregnant sheep; type: in vivo; conditions: days 5, 7 and 9 pi
# IFNγ = test: Peripheral blood cell stimulation assay, IFNγ production; type: in vivo, sheep
# Method in brief: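 Heparinized jugular blood from dams was sampled before infection, at 3, 5, 7 and 10 days pi, then weekly. Blood was cultured with soluble N. caninum antigen or ConA for 24 h at 37 °C, 5% CO2, and IFNγ measured in supernatants by enzyme immunoassay. Analysis: repeated-measures two-way ANOVA to day 28 pi, one-way ANOVA afterwards; mean ± S.D.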
# [7] = tested on: N. caninum soluble antigens; test: In-house indirect ELISA, IgG against N. caninum soluble antigens in dams; type: in vivo, sheep
# Method in brief: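 Dam sera were collected before infection, at 3, 5, 7 and 10 days pi, then weekly. Plates were coated with soluble N. caninum antigen and blocked; sera were diluted 1:100 in 1% BSA in PBS with 0.05% Tween 20. Detection used HRP anti-goat/sheep IgG (1:20000) with ABTS, stopped with 0.3 M oxalic acid, read at OD405 and expressed as RIPC. Analysis: repeated-measures two-way ANOVA to day 28 pi, one-way ANOVA after.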
# NcSAG1 = test: Commercial TgSAG1 ELISA, anti-NcSAG1 IgG in dams; type: in vivo, sheep; conditions: days 21 (P < 0.01) and 42 pi (P < 0.05)
# [8] = tested on: Neospora caninum Nc-Spain7 tachyzoites; test: Foetal survival in pregnant sheep infected with N. caninum at mid-pregnancy; type: in vivo
# Neospora caninum = test: qPCR parasite burden in placentomes and foetal brain; type: in vivo; conditions: aborted sheep
# Method in brief: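 DNA was extracted by paramagnetic-particle capture from 50–100 mg of foetal brain (three replicates each) and six placental samples per dam. Samples were screened by nested Nc5-PCR (337 bp product), with 10, 1 and 0.1 tachyzoite-equivalent controls in 100 ng sheep DNA and an uninfected-group negative. PCR-positive samples were quantified by real-time PCR; burdens compared by Mann–Whitney test.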
# [9] = tested on: Toxoplasma gondii oocysts; conditions: sheep infected with T. gondii oocysts during pregnancy; ref Sánchez-Sánchez et al., 2019; cited from earlier work
# Nc-Spain7 isolate = conditions: in vitro, ref Winzer et al., 2015; cited from earlier work
# [10] = mice; ref Vidadala et al., 2016; cited from earlier work
# [11] = ref Schaefer et al., 2016; cited from earlier work
# [12] = pregnant sheep; ref Sánchez-Sánchez et al., 2019; cited from earlier work
compound,measurement,setting,value
CCOc1ccc2cc(-c3nn(CC4CCN(C)CC4)c4ncnc(N)c34)ccc2c1 [BKI-1294],trough plasma concentrations,BKI-1294 plasma exposure; 48 h after 1st oral dose of 100 mg/kg,0.7 ± 0.4 µM
same,trough plasma concentrations,BKI-1294 plasma exposure; 48 h after 2nd oral dose of 100 mg/kg,0.7 ± 0.4 µM
same,trough plasma concentrations,BKI-1294 plasma exposure; 48 h after 3rd oral dose of 100 mg/kg,0.9 ± 0.5 µM
same,trough plasma concentrations,BKI-1294 plasma exposure; 48 h after 4th oral dose of 100 mg/kg,1.4 ± 1.1 µM
same,trough plasma concentrations,BKI-1294 plasma exposure; 48 h after 5th oral dose of 100 mg/kg,1.3 ± 0.8 µM
same,plasma protein binding (bound),[1],85%
same,plasma protein binding (bound),[2],85%
same,plasma protein binding (bound),[3],52%
same,plasma protein binding (bound),[4],85%
same,safety of oral administration,"[5]; N. caninum-infected pregnant sheep, oral 100 mg/kg x5",safe
same,"Diarrhoea, bloody stools, and behavioural disorders","[5]; oral 100 mg/kg, 5 doses every other day, pregnant sheep",not observed
same,rectal temperatures versus infected/untreated group,[6],significantly lower increase in rectal temperatures
same,IFNγ levels versus infected/untreated group,"IFNγ; day 7 pi, blood stimulated with N. caninum antigen, P < 0.0001",higher IFNγ levels
same,IFNγ levels relative to infected/untreated group,"IFNγ; days 14, 21 and 28 pi, not significant",approximately 10 fold
same,IgG levels against N. caninum soluble antigens versus infected/untreated group,"[7]; days 14, 21 and 28 pi",lower antibody response
same,IgG levels against N. caninum soluble antigens versus infected/untreated group,[7]; from day 35 pi onwards,no significant differences
same,anti-NcSAG1 IgG levels versus infected/untreated group,NcSAG1,lower anti-NcSAG1 IgG levels
same,median day of foetal death,[8]; G1 infected/treated (G2: 45),44 day pi
same,"foetal mortality (sheep whose foetuses died, 7 out of 8)","[8]; G1 infected/treated, same in G2 untreated",87%
same,foetal survival rate versus infected/untreated group,[8]; log-rank test,no significant differences
same,parasite burden in placentomes versus infected/untreated group,Neospora caninum,No significant differences
same,efficacy against abortion,[9],71%
same,efficacy against vertical transmission,[9],53%
same,IC50,Nc-Spain7 isolate,270 ± 20 nM
same,CNS crossing,[10],30%
same,bioavailability lower than BKI-1553,[10],30 fold
same,plasma clearance,[10],high plasma clearance
same,PPB in mice,[11],85%
same,safety of repeated oral administration,[12],"safe, both locally and systemically"
